Shown are actives, neighbours in structure and some others; about 12% of the full set was active somewhere.
L major viab – Leishmania major promastigote growth inhibition; inhibition, % at 10 µM; 9% of 200,000 active; AID 1063; Leishmania major promastigotes, resazurin fluorescence viability; in the data active = inhibition above about 50%;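 also: promastigotes grown with compound for 44 hours at 28 °C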
RAM inhibit – yeast RAM network inhibition; 1.8% of 190,000 active; S. cerevisiae dse1pr::URA3 reporter, 5-FOA growth OD615, 2 d; analog-sensitive cbk1-as2 kinase mutant strain; inhibition, % at 50 µM;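 active = inhibition above a set limit, 3 SD over mean compound inhibition, cut at about 8.4% in these data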;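 also: 0% = DMSO-only wells with no growth and 100% = 10 µM 1-NA-PP1 full growth; inhibition rescues growth on 5-FOA so higher OD means more RAM inhibition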
ABCB1 inh – inhibitors of human ABCB1 transporter, ABCG2 counter-screen; CCRF-Adr cells, JC-1 efflux, flow cytometry; P08183; AID 1326; 0.067% of 190,000 active; inhibition, % at 6.6 µM; in the data active = inhibition above about 40%;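 also: 0% = vehicle and 100% = reference inhibitor; higher value means more JC-1 retained so stronger ABCB1 efflux block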
ABCG2 block – blocks JC-1 efflux by human ABCG2 transporter; Q9UNQ0; IgMXP3 cells, flow cytometry; inhibition, % at 6.6 µM; 0.1% of 190,000 active; AID 1325;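 active = inhibition above 80%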;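 also: 0% = DMSO and 100% = nicardipine control wells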
Target sequence (Q9UNQ0 whole entry, looked up): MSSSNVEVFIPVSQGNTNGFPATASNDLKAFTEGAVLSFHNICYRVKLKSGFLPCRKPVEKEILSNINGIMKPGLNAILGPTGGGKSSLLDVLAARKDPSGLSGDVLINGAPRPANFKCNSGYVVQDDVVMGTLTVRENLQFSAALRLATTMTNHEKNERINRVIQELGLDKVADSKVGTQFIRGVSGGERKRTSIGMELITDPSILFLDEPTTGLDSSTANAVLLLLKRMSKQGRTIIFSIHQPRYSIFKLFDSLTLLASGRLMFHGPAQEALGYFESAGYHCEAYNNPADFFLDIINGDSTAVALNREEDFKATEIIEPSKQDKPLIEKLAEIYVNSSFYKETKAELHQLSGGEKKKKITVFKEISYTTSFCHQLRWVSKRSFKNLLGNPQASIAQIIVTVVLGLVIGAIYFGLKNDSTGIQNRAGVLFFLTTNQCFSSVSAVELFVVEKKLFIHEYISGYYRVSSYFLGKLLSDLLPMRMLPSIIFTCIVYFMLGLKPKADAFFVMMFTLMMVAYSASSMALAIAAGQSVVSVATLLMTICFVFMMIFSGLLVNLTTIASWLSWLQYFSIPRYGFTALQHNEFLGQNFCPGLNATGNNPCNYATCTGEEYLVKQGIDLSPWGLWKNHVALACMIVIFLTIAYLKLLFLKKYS
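Times: 10 min at 25 °C | Test system: Two drug-resistant human cell lines, ABCG2 and ABCB1 | Quantity: 3 million cells/mL final, two lines in 1:1 ratio | Signal: Flow cytometry, 530 nm JC-1 signal | Dosing: Compound at 6.6 µM | Controls: Nicardipine and DMSO wells | Reagent: JC-1 as fluorescent efflux pump substrate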
WT yeast gro inh – growth inhibition of WT yeast, mitochondrial fusion screen; mitochondrial fusion phenotypic screen, WT strain; inhibition, % at 10 µM; 2.1% of 190,000 active; AID 1362; in the data active = inhibition above about 58%; tested in S. cerevisiae
RAM 5-FOA – RAM network inhibition, efflux-deficient strain; 1,200 tested, under 10 active; shares compounds with RAM inhibit; max inhibition, %; S. cerevisiae efflux-deficient reporter strain, 5-FOA growth OD615, 2 days; AID 1305; call rule not given here;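 also: plate controls were vehicle for no effect and reference inhibitor for full effect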
Active calls of the source: *; . = no result shown.

SMILES	L major viab	RAM inhibit	ABCB1 inh	ABCG2 block	WT yeast gro inh	RAM 5-FOA
FC(F)(F)c1cccc(Cc2noc(CN3CCCC(OCc4ccccn4)C3)n2)c1 (stereo not drawn)	-11	-1	1	2	11	.
O=C(CS(=O)(=O)c1ccccc1)Nc1nc(-c2ccccc2)cs1	33	1	0	1	19	.
CCc1ccc(N/C(SCc2cccc(F)c2)=C(/C#N)C(=O)NCc2ccco2)cc1	26	16*	1	3	21	5
O=C(COC(=O)c1ccc(-c2ccccc2)cc1)Nc1ccccc1-c1ccccc1	4	12*	1	7	21	3
c1ccc(-c2nnc3ccc(N4CCCC4)nn23)cc1	0	2	1	5	-1	.
Cc1cc2ccccc2cc1CN1CCOCC1	0	0	0	-1	0	.
c1ccc(-c2ccccc2OCCN2CCOCC2)cc1	0	0	0	1	0	.
COc1ccc(-c2nc(-c3ccc(O)cc3O)cs2)cc1OC	27	12*	0	2	46	4
CCCCCCOC(=O)c1ccc(NC(=O)c2cc(OC)c(OC)c(OC)c2Br)cc1	-2	11*	3	35	32	4
CCc1nnc(N2C(=N)SCC2=O)s1	-6	1	1	3	1	.
Cc1ccc(C(=O)c2ccccc2C(=O)OCC(=O)Nc2ccc(SC(F)F)cc2)cc1	66*	13*	1	7	37	2
Cc1ccc(C(=O)CN2C(=O)C(=O)N(Cc3ccccc3)C2=O)cc1	-7	8	1	5	-10	.
Cc1cc(C(=O)OCC(=O)Nc2ccccc2[N+](=O)[O-])c2ccccc2n1	-5	5	2	15	0	.
CCCN(CC1CC1)C(=O)COC(=O)c1ccc(CNS(=O)(=O)c2ccc(F)c(Cl)c2)cc1	-6	12*	0	-1	-4	1
COc1ccc(CCn2c(-c3ccco3)nc3nc4ccccc4nc32)cc1	18	1	1	3	13	.
O=C(/C=C/c1ccc(OCc2ccccc2)c(OCc2ccccc2)c1)c1cccnc1	100*	14*	0	-3	0	6
CCc1ccc(OCc2cnc(Cl)s2)cc1	-13	0	0	0	-15	.
CC1=CC(C)(C)N(S(=O)(=O)c2ccc(F)cc2)c2ccccc21	48	6	1	3	37	.
Cn1c(CCN2CCCCC2)nc2cc(NS(=O)(=O)c3ccc(Cl)cc3)ccc21	.	1	0	3	3	.
CCOC(=O)c1ccc(NC(=O)COc2ccc(CNCCO)cc2OCC)cc1	32	0	0	4	-3	.
CCn1c(=O)cc(C(F)(F)F)[nH]c1=S	-18	2	0	-1	-10	.
COc1ccc(N(C)S(=O)(=O)c2cccc(C(=O)NCC3CCCCC3)c2)cc1	28	13*	3	17	25	2
O=C(CCN1C(=O)c2ccccc2C1=O)N(CCO)Cc1ccccc1	-2	0	1	3	-9	.
COc1ccc(NS(=O)(=O)c2ccc3oc(SCc4ccc(F)cc4)nc3c2)cc1	-4	13*	1	2	58	3
OC(COCc1ccc(Cl)cc1)CN1CCN(c2ccccn2)CC1 (stereo not drawn)	36	2	0	0	-4	.
SMILES	L major viab	RAM inhibit	ABCB1 inh	ABCG2 block	WT yeast gro inh	RAM 5-FOA
O=C1C=C(NCCc2ccccc2)C2(CCCCC2)O1	-5	1	1	2	-21	.
Cc1cc([N+](=O)[O-])cc(C)c1OCC(=O)N/N=C/c1ccc(OC(=O)c2ccccc2)cc1	-1	5	0	0	3	.
CCC(O)CNC(=O)NC(=C(Cl)Cl)c1ccc(C)c(F)c1 (stereo not drawn)	26	2	1	1	-23	.
COc1ccc(CCNC(=O)C(C)SCc2ccccc2)cc1 (stereo not drawn)	-5	2	0	3	0	.
CCOC(=O)c1[nH]c2ccc(Br)cc2c1NC(=O)CCN1CCC(C)CC1	41	2	0	0	3	.
COc1ccccc1OCCNS(=O)(=O)c1ccc2oc3ccccc3c2c1	-1	15*	0	0	45	5
C=CCNC(=S)N/N=C/c1ccc(-c2cc(Cl)ccc2Cl)o1	5	3	0	3	3	.
CS(=O)(=O)N(Cc1ccc(C(=O)NCCSCc2ccco2)cc1)c1ccccc1	23	12*	1	3	10	2
O=C(CSc1ccc(Br)cc1)Nc1ccccc1Oc1ccccc1	-3	11*	0	8	-7	2
COc1ccccc1NS(=O)(=O)c1ccc2oc(SCc3ccc(F)cc3)nc2c1	3	14*	0	3	39	3
Cc1ccc(NC(=S)N2CCN(S(=O)(=O)c3c(F)cccc3F)CC2)cc1C	34	3	-1	-3	25	.
O=C(CSc1nc(SCC(=O)NCc2ccccc2)n(-c2ccccc2)n1)NCc1ccccc1	94*	36*	23	30	-5	2
COc1ccc(NC(=O)CN2C(=O)CSC(C)C2=O)cc1 (stereo not drawn)	-5	1	0	0	-14	.
CCCCC(=O)Nc1cccc(NC(=S)NC(=O)COc2ccccc2Cl)c1	-9	12*	0	2	-4	2
COc1ccc(N2CCN(c3oc(COc4ccc(Cl)cc4)nc3C#N)CC2)cc1	3	13*	1	5	10	5
CN(Cc1ccon1)Cc1cn[nH]c1-c1ccc(-c2ccccc2)cc1	-1	3	0	3	48	.
COC(=O)CSc1nc(C)c(C)c(C)c1C(N)=O	8	0	1	1	-8	.
Clc1ccc(-c2csc(Nc3ccccc3)[n+]2Cc2ccco2)c(Cl)c1	36	14*	0	1	72*	2
O=C(/C=C/c1ccc(-c2ccccc2[N+](=O)[O-])o1)c1ccccc1	28	16*	1	17	41	4
O=C(NC(=S)N(Cc1ccccc1)Cc1ccccc1)c1ccccc1F	1	12*	1	3	4	1
N#CCc1ccc(NS(=O)(=O)c2ccc(C3CCCCC3)cc2)cc1	8	11*	0	-2	62*	3
CCN(CC)S(=O)(=O)c1cccc(-c2nnc(SCCOc3ccc(Cl)cc3)o2)c1	-8	16*	1	8	24	3
CNC(=S)N(CCc1ccc(OC)c(OC)c1)Cc1cc2c(C)cc(C)cc2[nH]c1=O	69*	16*	0	0	-22	2

Screening results as filed in PubChem BioAssay.
